This is an account of results in ChEMBL document CHEMBL1143758, “Antitumor studies. part 3: design, synthesis, antitumor activity, and molecular docking study of novel 2-methylthio-, 2-amino-, and 2-(N-substituted amino)-10-alkyl-2-deoxo-5-deazaflavins” (Bioorg Med Chem, 2007).

Converted amounts (≈) assume the structure as drawn.

For test [1], the system named is CCRF-HSB-2. The experiment in a line: Antitumor activity against human CCRF-HSB2 cells by modified MTT assay. Type of test: functional, cell-based. A general note: Tetrazolium assays rely on reduction of a dye to a coloured formazan, in cell work by metabolically active cells.
In test [2] the test system is KB. The test is described as follows: Antitumor activity against human KB cells by modified MTT assay. The format is functional, cell-based.
Test [3] relates to Human alphaherpesvirus 1. The experiment in a line: Antiviral activity against HSV1 in HELF cells assessed as reduction of virus plaque formation. Type of test: functional. Particulars: Human alphaherpesvirus 1, HELF; read-out: ED50 (the source's name). In outline:
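In vitro plaque-reduction test against HSV-1, run with an acyclovir positive control. The value is reported as ED50, the minimum concentration that reduces virus plaque formation by 50%.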

Broadly, the IC50 is the point on the concentration scale where inhibition reaches its midpoint.

With `CSc1nc2n(C)c3cc(C)c(C)cc3cc-2c(=O)n1`, the values for the IC50 in test [1] and in test [2] were 7.06 µg/mL (≈ 24.7 µM) and 11.4 µg/mL (≈ 39.9 µM), respectively.
With `COc1ccc(OC)c2c1cc1c(=O)nc(SC)nc-1n2C`, the figures for the half-maximal inhibitory concentration (IC50) in test [1] and in test [2] were 4.84 µg/mL (≈ 15.3 µM) and 8.75 µg/mL (≈ 27.6 µM), respectively. Moreover, the EC50 in test [3] came out at 20 µg/mL (≈ 63 µM).
Regarding `CN(C)c1nc2n(C)c3ccccc3cc-2c(=O)n1`, the IC50 in test [1] came out at 22.6 µg/mL (≈ 88.9 µM); in test [2], 20.1 µg/mL (≈ 79 µM).
For `COc1ccc2c(c1)cc1c(=O)nc(N(C)C)nc-1n2C`, the half-inhibitory concentration (IC50) in test [1] came out at 35.6 µg/mL (≈ 125 µM); in test [2], 23.6 µg/mL (≈ 83 µM).
The matching figures for `CN(C)c1nc2n(C)c3ccc(Cl)cc3cc-2c(=O)n1`: 46.4 µg/mL (≈ 161 µM) and 58.5 µg/mL (≈ 203 µM).
The corresponding values for `Cn1c2nc(N)nc(=O)c-2cc2ccccc21` are 13.7 µg/mL (≈ 60.6 µM) and 17.9 µg/mL (≈ 79.1 µM).
For the molecule `Cc1ccc2c(c1)cc1c(=O)nc(N)nc-1n2C`, the half-maximal inhibitory concentration (IC50) in test [1] came out at 14.3 µg/mL (≈ 59.5 µM); in test [2], 44.5 µg/mL (≈ 185 µM).
The matching figures for `CCCCNc1nc2n(C)c3ccccc3cc-2c(=O)n1`: 6.04 µg/mL (≈ 21.4 µM) and 7.31 µg/mL (≈ 25.9 µM).
The matching figures for `CN(CCO)c1nc2n(C)c3ccccc3cc-2c(=O)n1`: 34.9 µg/mL (≈ 123 µM) and 34.3 µg/mL (≈ 121 µM).
The matching figures for `CCn1c2nc(N(C)CCO)nc(=O)c-2cc2ccccc21`: 26.3 µg/mL (≈ 88.2 µM) and 23.5 µg/mL (≈ 78.8 µM).
For `CCn1c2nc(N(C)CCO)nc(=O)c-2cc2cc(C)ccc21`, the IC50 came to 9.5 µg/mL (≈ 30.4 µM) in test [1] and 25.1 µg/mL (≈ 80.4 µM) in test [2].
The matching figures for `Cn1c2nc(N3CCCCC3)nc(=O)c-2cc2ccccc21`: 24.7 µg/mL (≈ 83.9 µM) and 32 µg/mL (≈ 109 µM).
As to `COc1ccc2cc3c(=O)nc(N(C)CCO)nc-3n(C)c2c1`, the IC50 in test [1] came out at 39 µg/mL (≈ 124 µM); in test [2], 36 µg/mL (≈ 115 µM).
For `Cn1c2nc(N3CCOCC3)nc(=O)c-2cc2ccccc21`, the half-inhibitory concentration (IC50) in test [1] is above 100 µg/mL; in test [2], 68.1 µg/mL (≈ 230 µM).
Consider `CN1CCN(c2nc3n(C)c4ccccc4cc-3c(=O)n2)CC1`, for which the IC50 in test [1] amounted to 5.9 µg/mL (≈ 19.1 µM); in test [2] it was 8.44 µg/mL (≈ 27.3 µM).
The corresponding values for `COc1ccc2c(c1)cc1c(=O)nc(N3CCOCC3)nc-1n2C` are 24.5 µg/mL (≈ 75.1 µM) and 38.3 µg/mL (≈ 117 µM).
The corresponding values for `Cc1ccc2c(c1)cc1c(=O)nc(N3CCCCC3)nc-1n2C` are 25.2 µg/mL (≈ 81.7 µM) and 32.7 µg/mL (≈ 106 µM).
`CCn1c2nc(SC)nc(=O)c-2cc2ccccc21`: the values for the half-inhibitory concentration (IC50) in test [1] and in test [2] were 7.07 µg/mL (≈ 26.1 µM) and 5.42 µg/mL (≈ 20 µM), respectively. Also, the EC50 in test [3] was found to be 20 µg/mL (≈ 73.7 µM).
For `CSc1nc2n(C)c3c(C)cccc3cc-2c(=O)n1`, the figures for the IC50 in test [1] and in test [2] were 15.3 µg/mL (≈ 56.4 µM) and 12 µg/mL (≈ 44.2 µM), respectively.
As for `CCn1c2nc(N3CCOCC3)nc(=O)c-2cc2cc(C)ccc21`, the 50% inhibitory concentration (IC50) is 27.7 µg/mL (≈ 85.4 µM) in test [1] and 50.8 µg/mL (≈ 157 µM) in test [2].
Turning to `COc1ccc2cc3c(=O)nc(SC)nc-3n(C)c2c1`, the IC50 in test [1] is 5.92 µg/mL (≈ 20.6 µM); in test [2], 7.69 µg/mL (≈ 26.8 µM).
In the case of `CSc1nc2n(C)c3ccc(Cl)cc3cc-2c(=O)n1`, the IC50 in test [1] was determined as 9.87 µg/mL (≈ 33.8 µM); in test [2], 21.5 µg/mL (≈ 73.7 µM).
The corresponding values for `CN1CCN(c2nc3n(C)c4ccc(Cl)cc4cc-3c(=O)n2)CC1` are 7.4 µg/mL (≈ 21.5 µM) and 16.6 µg/mL (≈ 48.3 µM).
Turning to `Cc1cc2cc3c(=O)nc(N4CCOCC4)nc-3n(C)c2cc1C`, the IC50 in test [1] is 6 µg/mL (≈ 18.5 µM); in test [2], 8.8 µg/mL (≈ 27.1 µM).
The matching figures for `COc1ccc2c(c1)cc1c(=O)nc(N3CCN(C)CC3)nc-1n2C`: 12.6 µg/mL (≈ 37.1 µM) and 27 µg/mL (≈ 79.6 µM).
The matching figures for `CCCCCCCCNc1nc2n(C)c3ccccc3cc-2c(=O)n1`: 8.9 µg/mL (≈ 26.3 µM) and 7.9 µg/mL (≈ 23.3 µM).
As for `CSc1nc2n(C)c3ccccc3cc-2c(=O)n1`, the values for the IC50 in test [1] and in test [2] were 1.91 µg/mL (≈ 7.42 µM) and 1.97 µg/mL (≈ 7.66 µM), respectively. Also, the EC50 in test [3] was found to be 0.8 µg/mL (≈ 3.11 µM).
In the case of `CCn1c2nc(SC)nc(=O)c-2cc2cc(C)ccc21`, the IC50 in test [1] was determined as 1.82 µg/mL (≈ 6.38 µM); in test [2] it was 1.73 µg/mL (≈ 6.06 µM). The EC50 in test [3] was determined as 4 µg/mL (≈ 14 µM).
For the molecule `COc1ccc2c(c1)cc1c(=O)nc(SC)nc-1n2C`, the IC50 in test [1] worked out at 9.27 µg/mL (≈ 32.3 µM); in test [2], 9.82 µg/mL (≈ 34.2 µM).
With `CCn1c2nc(N(C)C)nc(=O)c-2cc2ccccc21`, the half-inhibitory concentration (IC50) in test [1] came out at 1.96 µg/mL (≈ 7.3 µM); in test [2] it was 3.96 µg/mL (≈ 14.8 µM).
As for `Cc1ccc2c(c1)cc1c(=O)nc(N(C)C)nc-1n2C`, the concentration for half-maximal inhibition (IC50) in test [1] stood at 16.4 µg/mL (≈ 61.1 µM); in test [2], 24.8 µg/mL (≈ 92.4 µM).
The matching figures for `CCn1c2nc(NCCO)nc(=O)c-2cc2ccccc21`: 11.3 µg/mL (≈ 39.7 µM) and 14 µg/mL (≈ 49.2 µM).
The matching figures for `Cn1c2nc(N3CCCCC3)nc(=O)c-2cc2cc(Cl)ccc21`: 69.4 µg/mL (≈ 211 µM) and 82.6 µg/mL (≈ 251 µM).
The corresponding values for `Cn1c2nc(N3CCOCC3)nc(=O)c-2cc2cc(Cl)ccc21` are 96.1 µg/mL (≈ 291 µM) and 52.7 µg/mL (≈ 159 µM).
As to `CCn1c2nc(N)nc(=O)c-2cc2ccccc21`, the concentration for half-maximal inhibition (IC50) came out at 1.64 µg/mL (≈ 6.83 µM) in test [1] and 1 µg/mL (≈ 4.16 µM) in test [2]. Moreover, the EC50 in test [3] is 4 µg/mL (≈ 16.6 µM).
Take `COc1ccc2c(c1)cc1c(=O)[nH]c(=O)nc-1n2C`: the 50% inhibitory concentration (IC50) in test [1] stood at 37.1 µg/mL (≈ 144 µM); in test [2], 10 µg/mL (≈ 38.9 µM).
The matching figures for `CSc1nc2n(C)c3ccc(C)cc3cc-2c(=O)n1`: 9.57 µg/mL (≈ 35.3 µM) and 9.27 µg/mL (≈ 34.2 µM).
